Consider one substance from paper PMC9519467 (Bioactive Materials, 2022).

Series [1] deals with 4T1 tumor-bearing mice. Description: Tumor retention after intratumoral injection. Format: in vivo, BALB/c mice. Conditions: observed 6–120 h. Put shortly:
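4T1 flank tumors were raised in female BALB/c mice, and test compound or free P18 solution (10 μL) was injected into the tumor. Fluorescence was imaged by IVIS under isoflurane at 6, 12, 24, 48, 72, 96 and 120 h, and tumor intensity was quantified. In a separate pair of groups, the MMP-2 inhibitor Ilomastat (8 mg/kg) was injected into the tumor 15 min before the test compound, compared with no inhibitor. Tumor fluorescence was imaged at serial time points.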

For series [2], the system named is 4T1 tumor-bearing mice. Kind of series: In vivo photothermal effect. On the set-up: species or system BALB/c mice. Conditions: 6 h after tail vein injection, 660 nm, 0.5 W/cm^2, 6 min. Put shortly:
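The 4T1 model was female BALB/c mice with subcutaneous flank tumors, in two groups. One group got test compound i.v. (100 μL, 2.845 mg/mL in PBS); the comparator group got free P18 solution (100 μL) under the same conditions. Infrared thermal camera images and tumor temperature curves were recorded during irradiation.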

The subject of series [3] is 4T1 tumor-bearing mice. Kind of series: In vivo biodistribution after tail vein injection. Also noted: species or system BALB/c mice. Conditions: 1–24 h. Put shortly:
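Female BALB/c mice (4–6 weeks, 18–20 g) received 5 × 10^5 4T1 cells subcutaneously in the right flank and were grouped once tumors reached about 100 mm3. Test compound (100 μL, 2.845 mg/mL in PBS) was injected into the tail vein; free P18 in 10% DMSO/PBS served as comparator. P18 fluorescence was imaged by IVIS under isoflurane at 1, 3, 6, 9, 12 and 24 h. Mean tumor-site intensity was computed, and excised organs and tumor were imaged at 24 h.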

Purpurin 18 [P18]: the “course of tumor fluorescence intensity post i.t. injection” value in the series with 4T1 tumor-bearing mice [1] was “decreased gradually until 120 h”. The “temperature of the tumor under laser irradiation” value with 4T1 tumor-bearing mice [2] is 41 °C. Besides, the “fluorescence signal at the tumor site” value in the series on 4T1 tumor-bearing mice [3] was “barely detectable”.
